Data taken from ChEMBL document CHEMBL1128679, “Molecular similarity from atomic electrostatic multipole comparisons. Application to anti-HIV drugs” (J Med Chem, 1995).
pEC50: −log10 of the molar value.

Columns and labels:
[1] = Similarity index (SI) value of the compound.; type: functional
Outline: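 Computed by comparing atomic electrostatic multipoles at the atomic centres of the molecule pair. Molecule B is rotated and translated against the other by quasi-Newton minimization, using numerical first and second derivatives, with the Hessian updated after every move of B. R is replaced by R + 10^-4 to avoid division by zero. The procedure is repeated to obtain E_B.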

[2] = test system: AIK-T4; experiment: Ability to prevent HIV-1 induced T4 cell killing and HIV-1 replication.; type: functional, cell-based; details: Homo sapiens

SMILES: O=C(O)c1cc(O)cc(O)c1/N=N/c1ccc(/C=C/c2ccc(/N=N/c3c(O)cc(O)cc3C(=O)O)cc2S(=O)(=O)O)c(S(=O)(=O)O)c1
- SI [1]: 0.16
- pEC50 [2]: 5.85

SMILES: Nc1c(S(=O)(=O)O)cc2cc(S(=O)(=O)O)ccc2c1/N=N/c1ccc(/C=C/c2ccc(/N=N/c3c(N)c(S(=O)(=O)O)cc4cc(S(=O)(=O)O)ccc34)cc2S(=O)(=O)O)c(S(=O)(=O)O)c1
- SI [1]: 0.31
- pEC50 [2]: 5.54

SMILES: O=S(=O)(O)c1cc(/N=N/c2ccc3cccnc3c2O)ccc1/C=C/c1ccc(/N=N/c2ccc3cccnc3c2O)cc1S(=O)(=O)O
- SI [1]: 0.45
- pEC50 [2]: 5.19

SMILES: COc1cc(-c2ccc(/N=N/c3ccc4c(S(=O)(=O)O)cc(S(=O)(=O)O)c(N)c4c3O)c(OC)c2)ccc1/N=N/c1ccc2c(S(=O)(=O)O)cc(S(=O)(=O)O)c(N)c2c1O [CHICAGO SKY BLUE SODIUM]
- SI [1]: 0.4
- pEC50 [2]: 5.32

SMILES: O=S(=O)(O)c1cc(/N=N/c2cc(S(=O)(=O)O)c3cccnc3c2O)ccc1/C=C/c1ccc(/N=N/c2cc(S(=O)(=O)O)c3cccnc3c2O)cc1S(=O)(=O)O
- SI [1]: 0
- pEC50 [2]: 5.89

SMILES: Nc1cc(N)c(/N=N/c2ccc(/C=C/c3ccc(/N=N/c4c(N)cc(N)cc4C(=O)O)cc3S(=O)(=O)O)c(S(=O)(=O)O)c2)c(C(=O)O)c1
- SI [1]: 0.69
- pEC50 [2]: 4.51

SMILES: COc1cc(-c2ccc(/N=N/c3ccc4c(S(=O)(=O)O)ccc(S(=O)(=O)O)c4c3N)c(OC)c2)ccc1/N=N/c1ccc2c(S(=O)(=O)O)ccc(S(=O)(=O)O)c2c1N
- SI [1]: 0.5
- pEC50 [2]: 4.86
